In brackets after ≈: the same amount, converted by molar mass.
What was measured:
[1] = Apparent volume of distribution during terminal phase in CD-1 mouse at 2 to 3 mg/kg, iv administered as single bolus dose; type: ADME, organism-based; settings: in vivo
In short: (§1)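 Male CD-1 mice received a single intravenous bolus at 2–3 mg/kg. Reported values are IV clearance and the apparent volume of distribution during the terminal phase, in L/kg.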

[2] = Oral bioavailability in CD-1 mouse at 10 mg/kg administered via gavage as single dose; type: ADME, organism-based; settings: in vivo
[3] = Intrinsic clearance in human liver microsomes assessed per mg protein; type: ADME, Microsome; settings: read-out: CLH
In short: (§2)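 Clearance of compound by human or mouse liver microsomes, expressed as µL/min/mg protein.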

[4] = system: Mycobacterium tuberculosis; test: Antimycobacterial activity against Mycobacterium tuberculosis H37Rv assessed as bacterial growth inhibition under replicating, aerobic condition by microplate Alamar blue assay; type: functional
In short: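 Read-out is MIC90, the lowest concentration giving 90% growth inhibition of M.tb H37Rv, in µg/mL. Bacteria were grown under aerobic, replicating conditions (MABA).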

[5] = system: Mycobacterium tuberculosis; test: Antimycobacterial activity against Mycobacterium tuberculosis H37Rv assessed as bacterial growth inhibition incubated for 10 days under anerobic condition followed by incubation under ambient gaseous condition for […] by low oxygen recovery assay; type: functional
In short: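 Read-out is MIC90, the lowest concentration giving 90% growth inhibition of M.tb H37Rv, in µg/mL. Bacteria were held under non-replicating, low-oxygen conditions (LORA).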

[6] = Intrinsic clearance in mouse liver microsomes assessed per mg protein; type: ADME, Microsome; settings: read-out: CLH; in short: as §2
[7] = Clearance in CD-1 mouse at 2 to 3 mg/kg, iv administered as single bolus dose; type: ADME, organism-based; settings: in vivo; in short: as §1
[8] = AUC (0 to infinity) in CD-1 mouse at 10 mg/kg, po via gavage administered as single dose; type: ADME, organism-based; design: dose 10 mg/kg, route oral, time infinity; settings: in vivo
In short: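 Male CD-1 mice given a single 10 mg/kg dose by oral gavage. Exposure is reported as area under the curve from 0 to infinity in µg*h/mL.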

[9] = system: Vero; test: Cytotoxicity against African green monkey Vero cells assessed as reduction in cell viability incubated for 72 hrs by […] assay; type: cell-based; settings: Chlorocebus sabaeus
[10] = target: Voltage-gated inwardly rectifying potassium channel KCNH2 (Homo sapiens, UniProt Q12809); test: Inhibition of human ERG
Voltage-gated inwardly rectifying potassium channel KCNH2, sequence (Q12809 whole entry): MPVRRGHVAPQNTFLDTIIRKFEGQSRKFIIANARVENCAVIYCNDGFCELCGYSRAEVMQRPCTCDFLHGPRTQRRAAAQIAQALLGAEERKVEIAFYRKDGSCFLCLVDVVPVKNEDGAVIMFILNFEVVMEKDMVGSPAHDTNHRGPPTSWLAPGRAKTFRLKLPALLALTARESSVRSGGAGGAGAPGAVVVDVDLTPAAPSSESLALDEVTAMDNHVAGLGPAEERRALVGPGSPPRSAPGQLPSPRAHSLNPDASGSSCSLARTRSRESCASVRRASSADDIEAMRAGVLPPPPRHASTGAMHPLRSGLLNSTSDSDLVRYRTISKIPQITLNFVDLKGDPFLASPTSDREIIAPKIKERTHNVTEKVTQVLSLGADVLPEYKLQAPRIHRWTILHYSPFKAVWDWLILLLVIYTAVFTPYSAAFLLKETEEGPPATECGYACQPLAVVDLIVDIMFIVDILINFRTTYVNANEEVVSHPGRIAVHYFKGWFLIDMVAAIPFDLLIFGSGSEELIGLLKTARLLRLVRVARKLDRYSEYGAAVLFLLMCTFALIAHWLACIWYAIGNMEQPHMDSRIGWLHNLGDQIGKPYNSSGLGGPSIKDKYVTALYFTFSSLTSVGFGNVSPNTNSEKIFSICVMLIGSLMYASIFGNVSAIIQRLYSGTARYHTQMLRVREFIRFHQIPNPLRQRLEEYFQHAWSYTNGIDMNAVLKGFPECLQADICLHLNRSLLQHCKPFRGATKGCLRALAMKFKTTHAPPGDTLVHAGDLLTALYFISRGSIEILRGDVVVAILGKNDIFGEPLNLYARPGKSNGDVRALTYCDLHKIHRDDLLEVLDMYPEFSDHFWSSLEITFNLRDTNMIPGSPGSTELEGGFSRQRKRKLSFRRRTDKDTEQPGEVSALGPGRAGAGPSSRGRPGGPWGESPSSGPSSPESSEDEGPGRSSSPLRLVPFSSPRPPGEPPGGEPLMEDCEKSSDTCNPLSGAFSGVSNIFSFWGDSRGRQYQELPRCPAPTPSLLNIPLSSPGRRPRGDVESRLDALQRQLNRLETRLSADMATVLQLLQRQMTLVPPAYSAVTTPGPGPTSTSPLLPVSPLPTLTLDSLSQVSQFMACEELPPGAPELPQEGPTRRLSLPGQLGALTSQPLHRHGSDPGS

Structure (SMILES)	Vz/F [1] [L/kg]	bioavailability [2] [%]	microsomal CLint [3] [µL/min/mg]	MIC90 [4] [µg/mL]	MIC90 [5] [µg/mL]	microsomal CLint [6] [µL/min/mg]	clearance [7] [mL/min/kg]	AUC(0-inf) [8] [ng·h/mL]	IC50 [9] [µg/mL]	IC50 [10] [µM]
COc1cc([C@](O)(CCN(C)C)[C@@H](c2cc3cc(Br)ccc3nc2OC)c2cccc(OC)c2F)cc(OC(C)C)n1 (racemic)	34	43	3.4	< 0.02	0.03 (≈ 0.0467 µM)	6	8.9	9000	> 10	> 30
COc1cc([C@](O)(CCN(C)C)[C@@H](c2cc3cc(Br)ccc3nc2OC)c2cccc(OC)c2F)cc(SC)n1 (racemic)	32	31	4.8	< 0.02	< 0.02	20	13	4600	> 10	> 30
CCOc1cc([C@](O)(CCN(C)C)[C@@H](c2cc3cc(Br)ccc3nc2OC)c2ccnc(OC)c2OC)cc(OC)n1 (racemic)	28	70	3.8	< 0.02	< 0.02	7.6	9.5	12700	> 10	3.3
COc1cc([C@](O)(CCN(C)C)[C@@H](c2cc3cc(C#N)ccc3nc2OC)c2cccc(OC)c2F)cc(SC)n1 (racemic)	54	28	16	0.02 (≈ 0.0347 µM)	0.04 (≈ 0.0694 µM)	36	42	1100	> 10	> 10
COc1cc([C@](O)(CCN(C)C)[C@@H](c2cc3cc(Br)ccc3nc2OC)c2ccnc(OC)c2OC)cc(N(C)C)n1 (racemic)	–	–	–	0.45 (≈ 0.702 µM)	0.02 (≈ 0.0312 µM)	–	–	–	–	–
COc1cc([C@](O)(CCN(C)C)[C@@H](c2cc3cc(Br)ccc3nc2OC)c2cccc(OC)c2F)cc(S(C)(=O)=O)n1 (racemic)	–	–	–	0.46 (≈ 0.694 µM)	0.73 (≈ 1.1 µM)	–	–	–	–	1.8
COc1cc([C@](O)(CCN(C)C)[C@@H](c2cc3cc(Br)ccc3nc2OC)c2ccnc(OC)c2OC)cc(OC(C)C)n1 (racemic)	19	22	6.4	< 0.01	< 0.01	6.7	6.8	5600	> 10	17
CCSc1cc([C@](O)(CCN(C)C)[C@@H](c2cc3cc(C#N)ccc3nc2OC)c2cccc(C)c2F)cc(SCC)n1 (racemic)	41	22	9.1	< 0.02	0.06 (≈ 0.0992 µM)	33	9.4	4000	> 10	> 10
COc1cc([C@](O)(CCN(C)C)[C@@H](c2cc3cc(C#N)ccc3nc2OC)c2cccc(C)c2F)cc(OC(F)F)n1 (racemic)	38	66	0.6	0.01 (≈ 0.0172 µM)	0.03 (≈ 0.0517 µM)	5.9	13	8600	> 10	> 30
CCSc1cc([C@](O)(CCN(C)C)[C@@H](c2cc3cc(Br)ccc3nc2OC)c2ccnc(OC)c2OC)cc(SCC)n1 (racemic)	–	–	–	0.04 (≈ 0.0582 µM)	0.21 (≈ 0.305 µM)	–	–	–	–	9.2
COc1cc([C@](O)(CCN(C)C)[C@@H](c2cc3cc(C#N)ccc3nc2OC)c2ccnc(OC)c2OC)cc(OC(F)F)n1 (racemic)	40	43	2.5	< 0.02	0.04 (≈ 0.0656 µM)	11	24	3000	> 10	7
CCSc1cc([C@](O)(CCN(C)C)[C@@H](c2cc3cc(Br)ccc3nc2OC)c2ccnc(OC)c2OC)cc(N(C)C)n1 (racemic)	–	–	–	0.04 (≈ 0.0596 µM)	0.57 (≈ 0.85 µM)	–	–	–	–	> 10
CCSc1cc([C@](O)(CCN(C)C)[C@H](c2ccccc2)c2cc3cc(Br)ccc3nc2OC)cc(SCC)n1 (racemic)	30	24	2.3	0.02 (≈ 0.0319 µM)	0.05 (≈ 0.0798 µM)	17	11	4000	> 10	> 30
COc1cccc([C@H](c2cc3cc(Br)ccc3nc2OC)[C@@](O)(CCN(C)C)c2cc(SC)nc(SC)c2)c1F (racemic)	15	66	3.4	< 0.02	< 0.02	17	13	8400	9.6 (≈ 14.8 µM)	> 10
CCSc1cc([C@](O)(CCN(C)C)[C@@H](c2cc3cc(C#N)ccc3nc2OC)c2cccc(OC)c2F)cc(SCC)n1 (racemic)	93	24	17	0.1 (≈ 0.161 µM)	0.2 (≈ 0.322 µM)	27	29	1400	> 10	> 10
CCSc1cc([C@](O)(CCN(C)C)[C@@H](c2cc3cc(C#N)ccc3nc2OC)c2ccnc(OC)c2OC)cc(SCC)n1 (racemic)	–	–	–	0.06 (≈ 0.0947 µM)	0.03 (≈ 0.0473 µM)	–	–	–	–	1.5
CCOc1cc([C@](O)(CCN(C)C)[C@@H](c2cc3cc(Br)ccc3nc2OC)c2ccnc(OC)c2OC)cc(OC(C)C)n1 (racemic)	9.1	58	1.8	< 0.02	< 0.02	1.6	3.1	32000	> 10	–
CCCOc1cc([C@](O)(CCN(C)C)[C@@H](c2cc3cc(Br)ccc3nc2OC)c2ccnc(OC)c2OC)cc(OC)n1 (racemic)	44	50	8.2	0.01 (≈ 0.0153 µM)	0.06 (≈ 0.0915 µM)	6.5	6.9	10900	> 10	–
CCSc1cc([C@](O)(CCN(C)C)[C@@H](c2cc3cc(C#N)ccc3nc2OC)c2cccc3c2OCO3)cc(SCC)n1 (racemic)	–	–	–	< 0.02	0.05 (≈ 0.0811 µM)	–	–	–	–	> 10
COc1cc([C@](O)(CCN(C)C)[C@@H](c2cc3cc(Br)ccc3nc2OC)c2ccnc(OC)c2OC)cc(OC2CCC2)n1 (racemic)	33	56	2.5	< 0.004	0.01 (≈ 0.015 µM)	4.6	11	8400	> 10	> 10
CCOc1cc([C@](O)(CCN(C)C)[C@@H](c2cc3cc(Br)ccc3nc2OC)c2c(OC)cncc2OC)cc(OC(C)C)n1 (racemic)	20	58	1.1	< 0.02	< 0.02	2.3	2.7	33000	> 10	> 10
COc1cc([C@](O)(CCN(C)C)[C@@H](c2cc3cc(C#N)ccc3nc2OC)c2ccnc(OC)c2OC)cc(N(C)C)n1 (racemic)	14	50	8.4	0.06 (≈ 0.102 µM)	0.06 (≈ 0.102 µM)	16	26	3300	> 10	3.4
COc1cc([C@](O)(CCN(C)C)[C@@H](c2cc3cc(Br)ccc3nc2OC)c2cccc(OC)c2F)cc(OC(F)F)n1 (racemic)	18	83	0.1	0.04 (≈ 0.0615 µM)	< 0.02	6.4	9.7	14400	> 10	> 30
COc1cc([C@](O)(CCN(C)C)[C@H](c2cccc(C)c2)c2cc3cc(Br)ccc3nc2OC)cc(OC(C)C)n1 (racemic)	–	–	–	0.01 (≈ 0.0164 µM)	0.01 (≈ 0.0164 µM)	–	–	–	–	> 10
CCS(=O)(=O)c1cc([C@](O)(CCN(C)C)[C@@H](c2cc3cc(C#N)ccc3nc2OC)c2ccnc(OC)c2OC)cc(S(=O)(=O)CC)n1 (racemic)	–	–	–	4.4 (≈ 6.31 µM)	5 (≈ 7.17 µM)	–	–	–	–	–
CCCOc1cc([C@](O)(CCN(C)C)[C@H](c2cccc(C)c2)c2cc3cc(Br)ccc3nc2OC)cc(OC)n1 (racemic)	–	–	–	0.01 (≈ 0.0164 µM)	0.02 (≈ 0.0329 µM)	–	–	–	–	> 10
COc1cc([C@](O)(CCN(C)C)[C@@H](c2cc3cc(C#N)ccc3nc2OC)c2cccc(OC)c2F)cc(OC(F)F)n1 (racemic)	–	–	–	< 0.02	< 0.02	–	–	–	–	–

From ChEMBL document CHEMBL4610003 (Bioorg Med Chem, 2020)
